Test results as given in paper PMC8202272 (Pulmonary Circulation, 2021).

Columns and labels:
[1] = system: human umbilical vein endothelial cell (HUVEC); assay: HUVEC proliferation assay; assay type: cell-based; settings: read-out: IC50 HUVECs proliferation
[2] = system: MRC5; assay: MRC5 proliferation assay; assay type: cell-based; settings: Homo sapiens, MRC5, read-out: IC50 MRC5 proliferation
[3] = Pharmacokinetic studies in Sprague Dawley rats; assay type: in vivo; settings: rat, plasma
[4] = system: Male SD rats; assay: Drug plus three weeks hypoxia; assay type: in vivo, rat; settings: for Right ventricular systolic pressure (RVSP): 17.8 µg/h Alzet osmotic pump for 14 of 21 days of hypoxia; for RVH compared to the normal control group: 28 days post-hypoxia; for Induction of severe PAH: drug plus hypoxia, rats
How it was run: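 Male SD rats got test compound 20 mg/kg SC once or 17.8 μg/h by osmotic minipump, then 3 weeks at FiO2 10% and 14 or 28 days normoxia; untreated normoxic rats as controls. Under isoflurane, RV pressure by sternotomy catheter; RV free wall, IVS, LV weighed. Lungs perfused with 10% formalin, H&E 8 μm sections, lumen/media area ratio, ≥20 arterioles/section. RV Picro-Sirius red staining.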

[5] = molecular target: T1, bone morphogenic protein receptor type 2 (BMPR2) (Homo sapiens, UniProt Q13873); assay: KdELECT assay, inhibitor binding constant for BMPR2
T1 sequence (Q13873 27-1038): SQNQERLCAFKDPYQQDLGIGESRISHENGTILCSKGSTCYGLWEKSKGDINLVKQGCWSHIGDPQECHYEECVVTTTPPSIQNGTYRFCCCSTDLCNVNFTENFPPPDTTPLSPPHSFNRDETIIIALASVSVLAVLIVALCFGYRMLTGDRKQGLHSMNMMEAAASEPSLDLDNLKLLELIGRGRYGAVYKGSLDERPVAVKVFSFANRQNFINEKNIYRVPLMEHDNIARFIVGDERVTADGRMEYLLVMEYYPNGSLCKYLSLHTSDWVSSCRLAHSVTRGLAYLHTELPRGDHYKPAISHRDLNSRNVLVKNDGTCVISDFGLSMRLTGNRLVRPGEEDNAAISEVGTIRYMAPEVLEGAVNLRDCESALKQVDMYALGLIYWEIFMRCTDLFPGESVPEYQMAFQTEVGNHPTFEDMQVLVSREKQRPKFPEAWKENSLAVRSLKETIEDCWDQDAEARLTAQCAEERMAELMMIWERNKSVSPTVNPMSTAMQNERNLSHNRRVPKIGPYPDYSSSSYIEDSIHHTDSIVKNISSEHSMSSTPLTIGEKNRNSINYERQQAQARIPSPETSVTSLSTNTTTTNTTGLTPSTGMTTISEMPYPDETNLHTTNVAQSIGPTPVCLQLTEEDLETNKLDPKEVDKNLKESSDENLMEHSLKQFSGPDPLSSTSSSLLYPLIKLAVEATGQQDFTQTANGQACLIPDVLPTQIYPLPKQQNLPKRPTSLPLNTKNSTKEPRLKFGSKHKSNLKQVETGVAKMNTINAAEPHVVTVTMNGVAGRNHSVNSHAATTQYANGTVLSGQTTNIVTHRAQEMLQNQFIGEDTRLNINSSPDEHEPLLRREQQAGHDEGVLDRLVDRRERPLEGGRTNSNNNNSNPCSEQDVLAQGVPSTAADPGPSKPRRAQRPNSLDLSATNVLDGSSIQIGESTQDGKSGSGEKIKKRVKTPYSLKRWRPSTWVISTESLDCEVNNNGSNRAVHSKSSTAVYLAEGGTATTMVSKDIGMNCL

[6] = molecular target: VEGFR2 kinase; settings: read-out: IC50 VEGFR2 kinase (reported); cited from earlier work
[7] = molecular target: VEGFR2 (Homo sapiens, UniProt P35968); assay: KINOMEscan Profiling against 468 human kinases: VEGFR2; assay type: binding; settings: 10,000 nM
VEGFR2, sequence (P35968 20-1356): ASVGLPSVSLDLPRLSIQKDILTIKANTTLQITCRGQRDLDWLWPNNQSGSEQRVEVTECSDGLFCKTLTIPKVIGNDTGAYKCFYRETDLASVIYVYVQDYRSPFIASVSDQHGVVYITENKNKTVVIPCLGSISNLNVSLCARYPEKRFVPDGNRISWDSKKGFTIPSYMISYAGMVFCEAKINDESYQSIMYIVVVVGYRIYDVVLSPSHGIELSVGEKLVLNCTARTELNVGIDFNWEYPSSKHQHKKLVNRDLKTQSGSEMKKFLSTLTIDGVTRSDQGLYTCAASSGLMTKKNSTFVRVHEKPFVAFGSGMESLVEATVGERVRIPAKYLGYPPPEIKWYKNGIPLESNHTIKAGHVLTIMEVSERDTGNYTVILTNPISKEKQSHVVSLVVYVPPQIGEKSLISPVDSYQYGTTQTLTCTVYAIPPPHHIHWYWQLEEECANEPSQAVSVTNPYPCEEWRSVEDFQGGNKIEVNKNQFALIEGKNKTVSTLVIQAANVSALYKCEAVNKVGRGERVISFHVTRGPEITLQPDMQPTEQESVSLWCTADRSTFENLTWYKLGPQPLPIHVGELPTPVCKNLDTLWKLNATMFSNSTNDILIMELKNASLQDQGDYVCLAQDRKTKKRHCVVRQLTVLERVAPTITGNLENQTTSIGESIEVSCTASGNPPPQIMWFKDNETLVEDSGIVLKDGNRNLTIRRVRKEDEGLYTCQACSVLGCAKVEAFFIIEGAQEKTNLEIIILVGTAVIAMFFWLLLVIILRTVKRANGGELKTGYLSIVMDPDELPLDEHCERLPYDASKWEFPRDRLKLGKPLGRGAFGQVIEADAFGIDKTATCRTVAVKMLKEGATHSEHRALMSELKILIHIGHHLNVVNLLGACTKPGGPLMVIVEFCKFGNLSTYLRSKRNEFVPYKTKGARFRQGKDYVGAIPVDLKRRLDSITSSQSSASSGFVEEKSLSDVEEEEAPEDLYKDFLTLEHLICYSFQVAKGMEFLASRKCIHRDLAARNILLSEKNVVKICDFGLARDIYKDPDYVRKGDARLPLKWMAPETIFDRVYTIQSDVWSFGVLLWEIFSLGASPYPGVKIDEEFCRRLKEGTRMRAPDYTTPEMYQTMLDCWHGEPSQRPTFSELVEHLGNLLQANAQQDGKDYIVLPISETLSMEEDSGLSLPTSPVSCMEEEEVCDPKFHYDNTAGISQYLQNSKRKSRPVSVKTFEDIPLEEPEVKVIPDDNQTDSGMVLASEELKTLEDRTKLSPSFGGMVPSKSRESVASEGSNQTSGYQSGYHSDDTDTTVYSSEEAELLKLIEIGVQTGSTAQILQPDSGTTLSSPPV

[8] = other: via an Alzet pump, 12 mg/kg

Row | AUC(0-t) [3, 8] [ng·h/mL] | Cmax [3, 8] [ng/mL] | half-life [3, 8] [h] | AUC(0-t) ([3]; sc, 20 mg/kg) [ng·h/mL] | Cmax ([3]; sc, 20 mg/kg) [ng/mL] | half-life ([3]; sc, 20 mg/kg) [h] | Right ventricular systolic pressure (RVSP) ([4]; 14 days after removal from hypoxia, mean ± SEM) [mmHg] | Right ventricular systolic pressure (RVSP) ([4]; 28 days after removal from hypoxia, mean ± SEM) [mmHg] | RVH by Fulton's Index (RV/(LV + IVS)) ([4]; 14 days post-hypoxia, Cabo = SC + Alzet groups, mean ± SEM) | RVH compared to the normal control group [4] | Induction of severe PAH [4] | Kd [5] [nM] | RV fibrosis (Picro-Sirius red, qualitative) ([4]; days 14 and 28 after removal from hypoxia, SU5416H vs CaboH groups) | Activity against VEGFR2 in kinome screen [7] | SMILES | IC50 [1] [nM] | IC50 [2] [nM] | IC50 [6] [nM]
1 | 16800 | 238 ± 83 | 43 ± 8 | 27500 | 1620 ± 103 | 25.7 ± 10.8 | 40.0 ± 3.1 | 27.9 ± 1.9 | 0.36 ± 0.02 | no significant difference | did not induce severe PAH | > 10000 | – | – | COc1cc2nccc(Oc3ccc(NC(=O)C4(C(=O)Nc5ccc(F)cc5)CC4)cc3)c2cc1OC [Cabozantinib, cabozantinib] | 4.9 | 549 | 0.035
2 | – | – | – | 12.6 ± 2 | 4.97 ± 2.3 | 5 ± 4.7 | – | – | – | significantly increased | induced severe PAH | – | increase in RV fibrosis | potent | Cc1cc(C)c(/C=C2\C(=O)Nc3ccccc32)[nH]1 [SU5416] | 330 | 11700 | –
